The test system of one data set is A20. Put plainly: Inhibition of ovalbumin-induced antigen presentation in mouse A20 cells treated 1 hr before ovalbumin addition incubated for 16 hrs followed by co-cultured with DO10.10 T-cell hybridoma cells for 24 hrs assessed as IL-2 production by luminex single-bead analysis. Format: functional, cell-based. The method in brief: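 A20 cells were seeded at 3 × 10⁵/mL and preincubated with compound for 1 h. Ovalbumin was then added (5 mg/mL final) for 16 h. Cells were washed three times with PBS, then DO10.10 T-cell hybridoma cells (2 × 10⁵/mL) were added. After 24 h, IL-2 was quantified by Luminex single-bead assay using two anti-IL-2 antibodies. IC50 is the mean of ≥2 independent experiments.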

For the next data set, the species on record is Homo sapiens. As to the kind of experiment: Selectivity ratio of IC50 for human cathepsin-K to IC50 for human cathepsin-S.
In another data set the target is T1, Cathepsin K (Homo sapiens, UniProt P43235).
T1 sequence (P43235 whole entry): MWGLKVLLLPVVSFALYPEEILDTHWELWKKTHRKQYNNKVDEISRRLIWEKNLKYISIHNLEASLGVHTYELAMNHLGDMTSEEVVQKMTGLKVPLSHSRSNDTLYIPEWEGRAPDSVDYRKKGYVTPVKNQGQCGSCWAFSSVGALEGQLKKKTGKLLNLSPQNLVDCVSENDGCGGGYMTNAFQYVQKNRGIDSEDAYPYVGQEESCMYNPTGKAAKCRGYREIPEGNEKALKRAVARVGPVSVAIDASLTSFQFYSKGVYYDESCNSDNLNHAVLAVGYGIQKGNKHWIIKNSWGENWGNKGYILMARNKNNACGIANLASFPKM
Put plainly: Inhibition of human cathepsin-K using Z-Leu-Arg-AMC as substrate up to 20 mins by fluorescence assay. The method in brief:
(§1)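 Fluorogenic quenched-peptide cleavage assay. Enzymes at 1 nM in 100 mM potassium phosphate pH 6.5, 5 mM EDTA-Na, 0.001% Triton X-100 and 5 mM DTT. Enzyme was added to the compound dilutions, then 20 μM substrate started the reaction: Z-Val-Val-Arg-AMC, or Z-Leu-Arg-AMC for CatK. Fluorescence (ex 360/em 465 nm) was read over 20 min. IC50 is the mean of ≥2 independent experiments.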

Data set [1] has as its target Cathepsin S (Homo sapiens, UniProt P25774). As to the kind of experiment: Inhibition of human cathepsin-S using Z-Val-Val-Arg-AMC as substrate up to 20 mins by fluorescence assay. The method in brief: as §1
The target in another data set is Procathepsin L (Homo sapiens, UniProt P07711). As to the kind of experiment: Inhibition of human cathepsin-L using Z-Val-Val-Arg-AMC as substrate up to 20 mins by fluorescence assay. The method in brief:
as §1

The target in another data set is Cathepsin B (Homo sapiens, UniProt P07858). Put plainly: Inhibition of human cathepsin-B using Z-Val-Val-Arg-AMC as substrate up to 20 mins by fluorescence assay. The gist of the method: as §1
The nature of data set [2]: Effective permeability of the compound by PAMPA. Format: ADME. Conditions: read-out: Peff.
Data set [3] deals with Cathepsin S (Mus musculus, UniProt O70370). Put plainly: Inhibition of mouse cathepsin-S using Z-Val-Val-Arg-AMC as substrate up to 20 mins by fluorescence assay. The method in brief:
as §1

Where only a bound is given, the exact number is not on record here.

Procathepsin L, sequence (P07711 whole entry): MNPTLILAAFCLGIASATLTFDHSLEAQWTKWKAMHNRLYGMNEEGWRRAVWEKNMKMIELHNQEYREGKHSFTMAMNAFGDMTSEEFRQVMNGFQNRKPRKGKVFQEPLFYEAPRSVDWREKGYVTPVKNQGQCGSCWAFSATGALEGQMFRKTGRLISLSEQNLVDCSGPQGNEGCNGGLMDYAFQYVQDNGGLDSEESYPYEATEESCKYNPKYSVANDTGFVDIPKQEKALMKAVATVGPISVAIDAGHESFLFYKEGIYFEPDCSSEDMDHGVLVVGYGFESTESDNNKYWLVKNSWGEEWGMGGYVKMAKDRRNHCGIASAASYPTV
Cathepsin S (Homo sapiens, UniProt P25774), sequence (P25774 whole entry): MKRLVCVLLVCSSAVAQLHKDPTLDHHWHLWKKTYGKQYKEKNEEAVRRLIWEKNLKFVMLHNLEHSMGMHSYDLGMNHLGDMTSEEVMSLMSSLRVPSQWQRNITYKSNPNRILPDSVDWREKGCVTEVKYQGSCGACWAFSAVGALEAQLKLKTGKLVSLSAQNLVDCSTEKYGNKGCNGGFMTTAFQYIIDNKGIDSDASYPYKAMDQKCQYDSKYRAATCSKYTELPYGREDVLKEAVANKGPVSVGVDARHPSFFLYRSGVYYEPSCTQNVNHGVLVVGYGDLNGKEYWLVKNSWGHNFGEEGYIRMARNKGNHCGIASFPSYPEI
Cathepsin S (Mus musculus, UniProt O70370), sequence (O70370 whole entry): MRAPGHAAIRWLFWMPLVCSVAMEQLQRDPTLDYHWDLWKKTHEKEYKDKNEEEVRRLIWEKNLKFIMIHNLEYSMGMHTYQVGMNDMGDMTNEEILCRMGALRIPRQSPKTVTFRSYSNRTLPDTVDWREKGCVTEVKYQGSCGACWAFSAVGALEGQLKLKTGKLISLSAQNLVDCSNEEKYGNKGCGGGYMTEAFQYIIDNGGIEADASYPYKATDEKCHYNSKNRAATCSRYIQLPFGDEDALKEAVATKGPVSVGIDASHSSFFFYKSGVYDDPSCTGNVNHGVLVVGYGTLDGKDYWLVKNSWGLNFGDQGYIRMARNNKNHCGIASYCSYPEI

With `N#CCNC(=O)[C@@H]1CN(S(=O)(=O)c2ccccc2C(F)(F)F)C[C@H]1C(=O)N1CCOCC1`, the results for the half-inhibitory concentration (IC50) in the data set with A20, at Cathepsin K and against Cathepsin S [1] were 118 nM, more than 25 µM and 18 nM, respectively. Besides, in the data set listed under Homo sapiens, the Ratio IC50 was more than 1000.

As to `N#CC1(NC(=O)[C@@H]2C[C@@H](S(=O)(=O)c3ccccc3)C[C@H]2C(=O)N2CCC2)CC1`, the half-maximal inhibitory concentration (IC50) (in general, the concentration that inhibits the measured activity by half) is 33.6 µM on Procathepsin L; 39.4 µM on Cathepsin B; 44 nM in the data set on A20; more than 25 µM against Cathepsin K; 10 nM on Cathepsin S [1].

With `N#CC1(NC(=O)[C@@H]2C[C@@H](S(=O)(=O)c3ccccc3)C[C@H]2C(=O)N2CC(O)C2)CC1`, the 50% inhibitory concentration (IC50) against Procathepsin L is 16.2 µM; on Cathepsin B it was 63.3 µM; in the data set on A20, 572 nM; on Cathepsin K it was more than 25 µM; against Cathepsin S [1] it was 7 nM.

On to `CC(C)(C#N)NC(=O)[C@@H]1C[C@@H](S(=O)(=O)c2ccccc2)C[C@H]1C(=O)N1CCOCC1`, for which the IC50 is more than 25 µM against Procathepsin L; more than 25 µM against Cathepsin B; 43 nM in the data set with A20; more than 25 µM against Cathepsin K; 3 nM against Cathepsin S [1].

As for `CN1CCN(C(=O)[C@@H]2C[C@H](S(=O)(=O)c3ccccc3)C[C@H]2C(=O)NC2(C#N)CC2)CC1`, the IC50 is 4.7 µM on Procathepsin L; 6.4 µM against Cathepsin B; 17 nM with A20; more than 25 µM at Cathepsin K; 2 nM against Cathepsin S [1].

For `COc1ccc(C(C#N)NC(=O)[C@@H]2CCCC[C@@H]2NC(=O)/C=C/c2ccccc2)cc1OC` (stereo partly drawn), the IC50 came to 0.016 µM against Cathepsin K and 640 nM on Cathepsin S [1].

With `N#CCNC(=O)[C@@H]1CN(S(=O)(=O)c2ccccc2)C[C@H]1C(=O)N1CCOCC1`, the IC50 in the data set on A20 was 4240 nM; against Cathepsin K, more than 25 µM; at Cathepsin S [1] it was 271 nM. Besides, the Ratio IC50 in the data set filed under Homo sapiens is more than 90.

Regarding `N#CC1(NC(=O)[C@@H]2C[C@@H](S(=O)(=O)c3ccccc3)C[C@H]2C(=O)N2CCCCC2)CC1`, the IC50 against Procathepsin L is 4.2 µM; on Cathepsin B, 3.6 µM; in the data set with A20, 5 nM; against Cathepsin K, more than 25 µM.

In the case of `CN(C)C(=O)[C@@H]1C[C@H](S(=O)(=O)c2ccccc2)C[C@H]1C(=O)NC1(C#N)CC1`, the IC50 at Procathepsin L was 24.9 µM; against Cathepsin B, 22.9 µM; in the data set with A20, 91 nM; at Cathepsin K, more than 25 µM; against Cathepsin S [1] it was 6 nM.

In the case of `N#CCNC(=O)[C@@H]1C[C@@H](S(=O)(=O)CC2CC2)C[C@H]1C(=O)N1CCOCC1`, the IC50 in the data set on A20 was 4510 nM; against Cathepsin K it was more than 25 µM. The Ratio IC50 in the data set filed under Homo sapiens was more than 100.

With `N#CC1(NC(=O)[C@@H]2C[C@@H](S(=O)(=O)c3ccccc3)C[C@H]2C(=O)N2CC3CCC(C2)O3)CC1`, the half-maximal inhibitory concentration (IC50) against Procathepsin L was 4.1 µM; at Cathepsin B, 13.1 µM; in the data set with A20 it was 16 nM; against Cathepsin K, more than 25 µM; against Cathepsin S [1] it was 1 nM.

Consider `N#CC1(NC(=O)[C@@H]2C[C@@H](S(=O)(=O)c3ccccc3)C[C@H]2C(=O)N2CCOCC2)CCC1`, for which the IC50 at Procathepsin L was more than 25 µM; on Cathepsin B, more than 25 µM; in the data set with A20, 236 nM; against Cathepsin K, more than 25 µM.

With `N#CC1(NC(=O)[C@@H]2C[C@@H](S(=O)(=O)c3ccccc3)C[C@H]2C(=O)N2CCOCC2)CC1`, the IC50 at Procathepsin L worked out at 12.2 µM; at Cathepsin B, 8.5 µM; with A20, 12 nM; at Cathepsin K, 29.7 µM.

With `N#CCNC(=O)[C@@H]1C[C@@H](S(=O)(=O)c2ccccc2C(F)(F)F)C[C@H]1C(=O)N1CCOCC1`, the figures for the IC50 in the data set on A20 and on Cathepsin K were 2 nM and more than 25 µM, respectively. In addition, the Ratio IC50 in the data set listed under Homo sapiens is more than 20000.

For the molecule `N#CCNC(=O)[C@@H]1CC(F)(F)C[C@H]1C(=O)N1CCOCC1`, the results for the concentration for half-maximal inhibition (IC50) with A20, at Cathepsin K and against Cathepsin S [1] were 925 nM, 0.855 µM and 830 nM, respectively. Besides, the Ratio IC50 in the data set listed under Homo sapiens worked out at 1.

`N#CC1(NC(=O)[C@@H]2C[C@@H](S(=O)(=O)c3ccccc3)C[C@H]2C(=O)Nc2ccc(F)cc2)CC1`: the half-maximal inhibitory concentration (IC50) on Procathepsin L was more than 25 µM; against Cathepsin B it was more than 25 µM; in the data set on A20 it was 391 nM; at Cathepsin K, more than 25 µM; against Cathepsin S [1], 26 nM.

Take `N#CCNC(=O)[C@@H]1C[C@@H](S(=O)(=O)c2ccccc2Cl)C[C@H]1C(=O)N1CCOCC1`: the IC50 in the data set with A20 is 3 nM; against Cathepsin K, more than 25 µM. Further, the Ratio IC50 in the data set filed under Homo sapiens is more than 20000.

For `N#CC1(NC(=O)[C@@H]2C[C@@H](S(=O)(=O)c3ccccc3)C[C@H]2C(=O)N2CCNCC2)CC1`, the IC50 is 2.6 µM on Procathepsin L, 13.3 µM on Cathepsin B, 1340 nM with A20 and more than 25 µM against Cathepsin K.

For `N#CC1(NC(=O)[C@@H]2C[C@@H](S(=O)(=O)c3ccccc3)C[C@H]2C(=O)N2CCC(O)CC2)CC1`, the IC50 against Procathepsin L is 4.6 µM; at Cathepsin B, 5.7 µM; in the data set with A20, 371 nM; at Cathepsin K, more than 25 µM. Also, in data set [2], the Papp was 0.2 ×10⁻⁶ cm/s.

In the case of `CC1CCN(C(=O)[C@@H]2C[C@H](S(=O)(=O)c3ccccc3)C[C@H]2C(=O)NC2(C#N)CC2)CC1`, the IC50 on Procathepsin L was 1.9 µM; at Cathepsin B, 0.7 µM; in the data set with A20 it was 2 nM; on Cathepsin K it was more than 25 µM. Besides, the Papp in data set [2] amounted to 4.6 ×10⁻⁶ cm/s.

Take `N#CC1(NC(=O)[C@@H]2C[C@@H](S(=O)(=O)c3ccccc3)C[C@H]2C(=O)N2CC3(COC3)C2)CC1`: the IC50 was 22.2 µM against Procathepsin L, 29.7 µM against Cathepsin B, 248 nM in the data set on A20 and more than 25 µM on Cathepsin K.

For the molecule `N#CC1(NC(=O)[C@@H]2C[C@@H](S(=O)(=O)c3ccccc3)C[C@H]2C(=O)N2CCS(=O)(=O)CC2)CC1`, the IC50 was 15.8 µM on Procathepsin L; 38 µM on Cathepsin B; 816 nM in the data set with A20; more than 25 µM against Cathepsin K; 4 nM at Cathepsin S [1]. Besides, the Papp in data set [2] turned out to be 0.2 ×10⁻⁶ cm/s.

Turning to `N#CC1(NC(=O)[C@@H]2C[C@@H](S(=O)(=O)c3ccccc3)CN2C(=O)c2ccccc2)CC1`, the IC50 on Cathepsin S [3] is 29 nM; against Procathepsin L it was more than 25 µM; at Cathepsin B, more than 25 µM; with A20 it was 217 nM; against Cathepsin K it was more than 25 µM; at Cathepsin S [1], 13 nM.

Consider `N#CCNC(=O)[C@@H]1CN(S(=O)(=O)c2ccccc2Cl)C[C@H]1C(=O)N1CCOCC1`, for which the IC50 in the data set with A20 is 208 nM; against Cathepsin K it was more than 25 µM; against Cathepsin S [1], 12 nM. Also, the Ratio IC50 in the data set filed under Homo sapiens is more than 1000.

Take `N#CC1(NC(=O)[C@@H]2C[C@@H](S(=O)(=O)c3ccccc3)C[C@H]2C(=O)N2CCCC2)CC1`: the IC50 against Procathepsin L was 17 µM; against Cathepsin B, 7.1 µM; with A20, 29 nM; against Cathepsin K, more than 25 µM; on Cathepsin S [1], 2 nM.

As to `C[C@@H]1CN(C(=O)[C@@H]2C[C@H](S(=O)(=O)c3ccccc3)C[C@H]2C(=O)NC2(C#N)CC2)C[C@H](C)O1`, the IC50 was 2.7 µM against Procathepsin L, 3.2 µM at Cathepsin B, 1 nM with A20 and more than 25 µM on Cathepsin K.

For the origin of these results see ChEMBL document CHEMBL3091448, “Identification of potent and selective cathepsin S inhibitors containing different central cyclic scaffolds” (J Med Chem, 2013).
